The list is not random: actives were taken first. Their share in the collection is about 4%.
WT yeast gro inh – growth inhibition of WT yeast, mitochondrial fusion screen; mitochondrial fusion phenotypic screen, WT strain; 190,000 tested, 2.1% active; inhibition, % at 10 µM; in the data active means inhibition above about 58%; tested in S. cerevisiae
MT stabilizer – stabilizes microtubules in HeLa cells; HeLa tubulin immunostaining HCS, 24 h; share of cells brighter than vehicle mean+2SD; % tubulin-high responders, % at 10 µM; 200,000 tested, 0.83% active; AID 2205;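 active means plate Z-score above 3 for both tubulin-high and condensed-nucleus cell shares, with cell loss under 80%, at 10 µM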;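 further: anti alpha tubulin signal scored within the nucleus-defined area of each cell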
b-catenin transl – modulators of beta-catenin nuclear translocation; HeLa beta-catenin nuclear translocation, immunofluorescence imaging; nuclear translocation activity, % at 5 µM; 190,000 tested, 0.3% active;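 active means nuclear translocation activity above 50% at 5 µM, with a well cell count of 50 or more; inconclusive means wells under 50 cells across six images, flagged as toxic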;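 further: per-cell ratio of nuclear to cytoplasmic median beta-catenin stain intensity; plate controls were DMSO negative control for no effect and GSK-3 inhibitor IX positive control for full effect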
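Read-out: Nuclear/cytoplasmic beta-catenin signal ratio, % activation | Assay system: Human HeLa cell line | Times: 24 h compound exposure at 37°C, 5% CO2 | Signal: Fluorescence imaging of beta-catenin antibody stain plus DAPI | Dosing: 5 µM primary, 0.02–20 µM confirmation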
Cl transport mod – modulates chloride dependent transport by human KCC2 | B-score of Tl+ flux slope (higher = more flux/activation; lower = inhibition) at 10 µM | Q9H2X9 | KCC2 cells, thallium flux FluoZin-2 fluorescence | 190,000 tested, 2.2% active;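 active means thallium flux slope and its plate-corrected score both differing from the plate sample mean at a set confidence after two filtering rounds, in either direction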;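 further: slope of fluorescence scaled to starting intensity during 10 to 20 s after thallium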
Target sequence (Q9H2X9 whole entry, looked up): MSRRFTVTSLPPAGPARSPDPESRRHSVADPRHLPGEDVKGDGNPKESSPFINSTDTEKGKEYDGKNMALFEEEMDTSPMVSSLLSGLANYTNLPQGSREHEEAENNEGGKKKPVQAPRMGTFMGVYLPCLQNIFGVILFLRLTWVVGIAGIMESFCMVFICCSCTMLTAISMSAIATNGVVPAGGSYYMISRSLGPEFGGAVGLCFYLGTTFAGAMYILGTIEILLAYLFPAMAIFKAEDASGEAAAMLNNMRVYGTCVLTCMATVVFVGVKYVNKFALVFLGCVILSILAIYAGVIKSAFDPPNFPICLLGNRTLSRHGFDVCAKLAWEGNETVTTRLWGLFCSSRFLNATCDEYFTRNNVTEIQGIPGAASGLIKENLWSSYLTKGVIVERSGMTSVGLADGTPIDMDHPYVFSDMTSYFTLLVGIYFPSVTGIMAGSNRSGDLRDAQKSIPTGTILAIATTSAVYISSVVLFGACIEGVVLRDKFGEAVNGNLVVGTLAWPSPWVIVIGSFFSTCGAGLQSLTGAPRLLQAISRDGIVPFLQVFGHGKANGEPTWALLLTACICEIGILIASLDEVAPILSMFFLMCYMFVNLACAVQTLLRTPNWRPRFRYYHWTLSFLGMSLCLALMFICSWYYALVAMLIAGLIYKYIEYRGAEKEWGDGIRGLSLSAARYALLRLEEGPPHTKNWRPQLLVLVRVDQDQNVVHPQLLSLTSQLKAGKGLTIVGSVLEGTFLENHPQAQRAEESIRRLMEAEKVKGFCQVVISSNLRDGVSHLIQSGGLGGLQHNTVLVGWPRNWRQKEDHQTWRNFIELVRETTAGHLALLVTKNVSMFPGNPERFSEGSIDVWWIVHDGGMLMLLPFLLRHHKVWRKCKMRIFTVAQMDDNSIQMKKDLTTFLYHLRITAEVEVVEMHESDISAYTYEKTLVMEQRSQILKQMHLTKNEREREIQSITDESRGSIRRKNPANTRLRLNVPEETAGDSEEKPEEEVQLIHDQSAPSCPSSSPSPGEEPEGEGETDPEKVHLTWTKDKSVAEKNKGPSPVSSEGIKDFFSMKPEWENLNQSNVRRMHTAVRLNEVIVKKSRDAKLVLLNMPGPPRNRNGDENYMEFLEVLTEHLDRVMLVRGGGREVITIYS
Pf gamet viab – P. falciparum stage V gametocyte viability inhibition. P. falciparum stage V gametocytes, ATP luminescence, 24 h. inhibition, % at 10.9 µM. 150,000 tested, 0.065% active. AID 743093;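 active means inhibition above the mean plus 3 SD of compounds within the control limits, set per campaign, cut at about 38% in these data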;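 further: 0% = DMSO wells and 100% = medium only without gametocytes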
KCC2 secondary – KCC2 (human) modulation, secondary assay; 3,700 tested, 15% active; normalised thallium flux (F/F0 slope) at 10 µM; shares compounds with Cl transport mod; HEK293-KCC2, thallium flux, FluoZin2 fluorescence; active compounds read high;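 active means thallium flux slope above the same plate's solvent-only control mean plus 3 SD; inconclusive means the two replicate wells disagree; inactive means no significant difference from solvent-only control wells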
KCC2 bumet counter – bumetanide-insensitive thallium flux in KCC2 cells with ouabain, counter-screen. HEK293-KCC2 + bumetanide/ouabain, thallium flux FluoZin2; active compounds read high. 3,700 tested, 49% active. normalized thallium flux at 10 µM. shares compounds with Cl transport mod. AID 1714;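 active means thallium entry rate above the same plate's blocked-transporter control wells by more than 3 SD; inconclusive means the two repeat wells disagree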;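 further: raw slope of fluorescence over initial fluorescence between 10 and 20 s after thallium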
KCC2 secondary2 – KCC2 (human) modulation, second secondary assay; shares compounds with Cl transport mod; HEK293-KCC2, thallium flux FluoZin2 fluorescence; actives lie on both sides; F/F0 rise rate, 10–20 s post-thallium; normalized thallium flux at 10 µM; 3,700 tested, 23% active; AID 1715;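 active means thallium flux slope more than 3 SD above or below the plate's solvent-only control mean, mostly below; inconclusive means the two repeat wells disagreed; inactive means no significant shift from solvent-only controls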;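 further: raw slope with 0.1% DMSO as baseline and bumetanide as block control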
HEK293 Tl flux – counter-screen for KCC2 modulators: effect in parental HEK293 cells; shares compounds with Cl transport mod; thallium flux FluoZin2, ouabain; baseline-ratio fluorescence slope, 10–20 s after thallium; thallium flux rate (normalised fluorescence) at 10 µM; 3,700 tested, 46% active; AID 1716;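 active means thallium flux rate significantly above the same plate's solvent-only control wells, beyond their mean plus 3 SD; inconclusive means the two replicate wells gave conflicting results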
KCC2 ouabain – modulates human KCC2 on retest with ouabain; AID 1717; raw Tl+ flux slope (below DMSO = inhibition, above = activation) at 10 µM; 3,700 tested, 48% active; shares compounds with Cl transport mod; HEK293-KCC2, thallium flux FluoZin2 fluorescence; bidirectional: low = inhibitor, high = activator;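 active means thallium flux slope beyond 3 SD from same-plate DMSO control mean in most replicates, usually higher, sometimes lower; inconclusive means repeat tests gave conflicting results; inactive means no significant difference from controls in most replicates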;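 further: slope of initial-normalized fluorescence between seconds 10 and 20 after thallium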
HEK counter2 – parental HEK flux effect, counter-screen 2; 3,700 tested, 33% active; shares compounds with Cl transport mod; thallium flux slope at 10 µM; HEK293 parental, thallium flux FluoZin-2 fluorescence slope;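 active means thallium flux slope above the same plate's solvent-control mean plus 3 SD in both duplicate wells; inconclusive means duplicate wells that disagreed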;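 further: run without ouabain in cells lacking the KCC2 cotransporter; slope of fluorescence scaled to its starting value between 10 and 20 s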
Starred values were filed as active, the others as inactive; ? = inconclusive; · = no result shown.

SMILES	WT yeast gro inh	MT stabilizer	b-catenin transl	Cl transport mod	Pf gamet viab	KCC2 secondary	KCC2 bumet counter	KCC2 secondary2	HEK293 Tl flux	KCC2 ouabain	HEK counter2
COc1ccccc1Nc1ncc(C(=O)N2CCC(C(N)=O)CC2)c2ccccc12	10	3	-1	-0.41	7	·	·	·	·	·	·
CCOC(=O)C(CC)(CCC(=O)O)c1csc(Nc2ccc(C)cc2)n1 (stereo not given)	-16	2	-1	-2.9*	-17	0.017	0.0045	0.029	0.006*	0.014	0.0096
O=C(NCc1ccccc1C(F)(F)F)C1CC(c2cccc(F)c2)=NO1 (stereo not given)	·	·	-2	-2.7*	11	0.0074	0.0046	0.027	0.0069	0.018	0.0089
CCCCn1c(SCC(N)=O)nc2c(sc3ccccc32)c1=O	18	2	·	0.6	23	·	·	·	·	·	·
O=C(N/N=C(\c1ccccc1)c1ccccn1)c1cccc([N+](=O)[O-])c1	43	3	0	12*	·	?	0.028*	0.036	0.02*	0.031*	0.021*
Cc1ccc(C)c(NC(=S)N2CCN(CCO)CC2)c1	-9	3	·	0.0092	·	·	·	·	·	·	·
Cc1ccc2[nH]c(SCC(=O)N3CCOCC3)nc2c1C	-6	1	0	·	·	0.0082	0.0053	0.036	0.0035	0.021	0.011
O=C(Cc1ccc(F)cc1)Oc1ccc(C(=S)N2CCCC2)cc1	-8	1	-1	-4.1*	-22	?	?	0.022*	?	0.013*	0.012
Cc1ccc(NC(=S)N2CCCC(c3nc4ccccc4[nH]3)C2)cc1 (stereo not given)	20	3	0	0.47	2	·	·	·	·	·	·
COc1ccc(OCC(O)CNC(=O)/C=C/c2cccc([N+](=O)[O-])c2)cc1 (stereo not given)	-10	7	-7	-1.5	-13	·	·	·	·	·	·
Cn1c(CSCc2ccccc2)nnc1SCC(=O)Nc1nccs1	1	2	2	6.2*	-11	0.0058	0.004	0.028	0.0067	0.017	0.0093
CCCOc1cccc(-c2cc(C(=O)NN)c3ccccc3n2)c1	20	3	·	22*	-1	0.0065	0.0044	0.029	0.0073	0.019	0.0096
CCN1CCN(C(c2ccccc2)c2nnnn2Cc2ccccc2)CC1 (stereo not given)	-16	3	-3	-4.9*	·	0.014	0.0052	0.03	0.0073	0.016	0.0091
O=C(Nc1nnc(-c2cccnc2)o1)c1cccc(Cl)c1	44	4	1	14*	-11	?	0.027*	0.034	?	0.034*	0.013
CC1CCCN(C(=O)c2cccc(S(=O)(=O)Nc3cc(C(F)(F)F)ccc3Cl)c2)C1 (stereo not given)	26	9	0	-3.7*	·	0.0078	0.0051	0.033	0.0076	0.015*	0.011
CCOC(=O)C(CC)n1nc(C)n2c(cc3occc32)c1=O (stereo not given)	-11	1	-1	0.22	·	·	·	·	·	·	·
NNC(=O)c1ccc(CSc2cccc3cccnc23)cc1	11	2	-2	0.0056	1	·	·	·	·	·	·
c1coc(-c2nnc3sc(Cc4cccs4)nn23)c1	-2	6	-5	·	·	0.0061	0.0048	0.028	0.0078	?	0.01
COc1ccccc1CNC(=O)CSc1ccc(-c2ccncc2)nn1	14	4	1	0.018	23	·	·	·	·	·	·
COC(=O)c1ccc(C(=O)NC(=S)Nc2nc3c(s2)CC(C)CC3)cc1 (stereo not given)	-2	10	2	-1.1	14	·	·	·	·	·	·
O=C(/C=C/c1ccco1)N1CCc2ccccc21	23	2	-3	-2.9	-11	·	·	·	·	·	·
O=C(Nc1nnc(CCN2CCCCC2)s1)c1ccccc1Cl	-4	5	0	·	-22	·	·	·	·	·	·
CCc1cc2ccc(OC)cc2nc1SCC(=O)NNC(=O)c1ccco1	3	2	-2	17*	16	0.0081	0.018*	0.034	0.028*	0.025*	0.014*
COc1ccc(C(=O)NCC2CCCO2)cc1OC (stereo not given)	·	·	0	-0.8	-2	·	·	·	·	·	·
CNC(=O)CN(c1cccc(Br)c1)S(C)(=O)=O	-4	3	·	1.8	·	0.015	0.0045	0.027	0.0074	0.016	0.011
SMILES	WT yeast gro inh	MT stabilizer	b-catenin transl	Cl transport mod	Pf gamet viab	KCC2 secondary	KCC2 bumet counter	KCC2 secondary2	HEK293 Tl flux	KCC2 ouabain	HEK counter2
CC(=O)Nc1ccc(OCC(O)CNC2CCCC2)cc1 (stereo not given)	1	4	2	·	·	0.0077	?	0.029	?	0.018	0.011
CN(CC(=O)Nc1ccc(Cl)cc1)c1ccc(S(=O)(=O)N2CCCCC2)cc1[N+](=O)[O-]	10	7	-2	-0.14	-7	·	·	·	·	·	·
Cc1cc(C)cc(N=Cc2ccc([N+](=O)[O-])s2)c1	41	3	·	-0.016	5	·	·	·	·	·	·
Cc1cc(=O)[nH]c(SCC(=O)Nc2ccc(Br)cc2)c1C#N	2	2	·	-2.9*	-6	0.0058	0.0037	0.023*	0.006*	0.015*	?
CCCc1cc(C(=O)NNC(=S)Nc2cccc(C)c2)cs1	28	3	0	31*	·	0.0058	0.083*	0.063*	0.077*	0.065*	0.044*
COc1cccc(/C=C2\SC(=S)NC2=O)c1OS(=O)(=O)c1ccc(NC(C)=O)cc1	2	3	1	-5.8*	·	?	0.0059	?	0.0055*	0.014*	0.0094
C1CCc2c(c(N3CCOCC3)nc3sc4c(N5CCOCC5)nnnc4c23)C1	·	·	·	·	6	·	·	·	·	·	·
Oc1c(C(c2ccccc2Cl)N2CCCC2)ccc2cccnc12 (stereo not given)	2	8	-4	2.9*	19	0.017	0.0085*	0.03	0.01*	0.018	0.013*
Cc1ccc(S(=O)(=O)Nc2cccc3cccnc23)cc1	53	2	·	13*	-6	?	0.066*	0.032	0.02*	0.035*	?
Cc1ccc(C)c(S(=O)(=O)NC(C)C(=O)Nc2ccc(-c3nc4ccccc4s3)cc2)c1 (stereo not given)	-3	2	0	4.8*	-26	0.017	0.0059*	0.03	?	0.017	0.011
COC(=O)c1sccc1NC(=S)N1CCC(C)CC1	10	2	-1	·	-5	0.0081	0.0049	0.027	0.0074	0.018	0.0096
COc1ccc(NC(=O)/C(=C\c2ccncc2)NC(=O)c2ccccc2)cc1	1	2	0	0.29	6	·	·	·	·	·	·
